In ChEMBL document CHEMBL2040727, “Substituted thiazoles VI. Synthesis and antitumor activity of new 2-acetamido- and 2 or 3-propanamido-thiazole analogs” (2012):

Key:
Type in all cases: functional
Malme-3M = experiment: Growth inhibition of human MALME-3M cells at 10 uM after 48 hrs by coulter counter analysis; details: read-out: GI
Summary of the method: (§1)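 Single-dose NCI 60-line panel screen of test compounds. Cells grown in RPMI 1640 with 10% FBS. Compounds dissolved in DMSO, then diluted in phosphate buffer saline (final DMSO below 1%). Wells run in duplicate at 6 × 10⁴ cells/ml. Controls held PBS and DMSO at matching dilutions. Incubation 48 h at 37 °C under humidified 5% CO2. Cells diluted tenfold in saline and counted by Coulter counter. Percent growth inhibition taken from mean-graph of treated-cell growth.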

MOLT-4 = experiment: Growth inhibition of human MOLT4 cells at 10 uM after 48 hrs by coulter counter analysis; details: MOLT-4, 48 h, read-out: GI; summary of the method: as §1
U-251 = experiment: Growth inhibition of human U251 cells at 10 uM after 48 hrs by coulter counter analysis; details: U-251, 48 h, read-out: GI
Summary of the method: (§2)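 Single-dose screen in the NCI 60 cell line panel. Cells grown in RPMI 1640 with 10% FBS. Compounds dissolved in DMSO and diluted in phosphate buffered saline, final DMSO under 1%. Duplicate wells seeded from culture at 6 × 10⁴ cells/ml. Incubated 48 h at 37 °C, humidified, 5% CO2. Cells diluted tenfold in saline and Coulter-counted. Percent growth inhibition computed against PBS/DMSO controls.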

[1] = Growth inhibition of human Hs 578T cells at 10 uM after 48 hrs by coulter counter analysis; details: read-out: GI; summary of the method: as §1
UACC-62 = experiment: Growth inhibition of human UACC62 cells at 10 uM after 48 hrs by coulter counter analysis; details: UACC-62, 48 h, read-out: GI; summary of the method: as §2
MCF7 = experiment: Growth inhibition of human MCF7 cells at 10 uM after 48 hrs by coulter counter analysis; details: MCF7, 48 h, read-out: GI; summary of the method: as §1
SF-268 = experiment: Growth inhibition of human SF268 cells at 10 uM after 48 hrs by coulter counter analysis; details: SF-268, 48 h, read-out: GI; summary of the method: as §1
HL-60(TB) = experiment: Growth inhibition of human HL-60(TB) cells at 10 uM after 48 hrs by coulter counter analysis; details: HL-60, 48 h, read-out: GI
Summary of the method: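 Cells grown in RPMI 1640 with 10% FBS. Compound was dissolved in DMSO and diluted in PBS (under 1% DMSO final), then added in duplicate wells to culture at 6 × 10⁴ cells/ml. PBS/DMSO vehicle controls were included. Incubated at 37 °C, humidified 5% CO₂, for 48 h. Cells were diluted 10-fold in saline and Coulter-counted. Single-dose NCI-60 screen, read as percent growth inhibition.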

DU-145 = experiment: Growth inhibition of human DU145 cells at 10 uM after 48 hrs by coulter counter analysis; details: DU-145, 48 h, read-out: GI; summary of the method: as §1
SF-295 = experiment: Growth inhibition of human SF295 cells at 10 uM after 48 hrs by coulter counter analysis; details: SF-295, 48 h, read-out: GI; summary of the method: as §1
PC-3 = experiment: Growth inhibition of human PC3 cells at 10 uM after 48 hrs by coulter counter analysis; details: PC-3, 48 h, read-out: GI; summary of the method: as §1
RXF 393 = experiment: Growth inhibition of human RXF393 cells at 10 uM after 48 hrs by coulter counter analysis; details: RXF 393, 48 h, read-out: GI; summary of the method: as §1
NCI-H322M = experiment: Growth inhibition of human NCI-H322M cells at 10 uM after 48 hrs by coulter counter analysis; details: read-out: GI; summary of the method: as §1
UACC-257 = experiment: Growth inhibition of human UACC257 cells at 10 uM after 48 hrs by coulter counter analysis; details: UACC-257, 48 h, read-out: GI; summary of the method: as §2
SR = experiment: Growth inhibition of human SR cells at 10 uM after 48 hrs by coulter counter analysis; details: read-out: GI; summary of the method: as §2
SK-OV-3 = experiment: Growth inhibition of human SKOV3 cells at 10 uM after 48 hrs by coulter counter analysis; details: SK-OV-3, 48 h, read-out: GI; summary of the method: as §1
HCT-15 = experiment: Growth inhibition of human HCT15 cells at 10 uM after 48 hrs by coulter counter analysis; details: HCT-15, 48 h, read-out: GI; summary of the method: as §1
CCRF-CEM = experiment: Growth inhibition of human CCRF-CEM cells at 10 uM after 48 hrs by coulter counter analysis; details: read-out: GI; summary of the method: as §1
SW-620 = experiment: Growth inhibition of human SW620 cells at 10 uM after 48 hrs by coulter counter analysis; details: SW-620, 48 h, read-out: GI; summary of the method: as §2
COLO 205 = experiment: Growth inhibition of human COLO205 cells at 10 uM after 48 hrs by coulter counter analysis; details: COLO 205, 48 h, read-out: GI; summary of the method: as §1
HCT-116 = experiment: Growth inhibition of human HCT116 cells at 10 uM after 48 hrs by coulter counter analysis; details: HCT-116, 48 h, read-out: GI; summary of the method: as §1
IGROV-1 = experiment: Growth inhibition of human IGROV1 cells at 10 uM after 48 hrs by coulter counter analysis; details: IGROV-1, 48 h, read-out: GI; summary of the method: as §1
TK-10 = experiment: Growth inhibition of human TK10 cells at 10 uM after 48 hrs by coulter counter analysis; details: TK-10, 48 h, read-out: GI; summary of the method: as §2
RPMI-8226 = experiment: Growth inhibition of human RPMI8226 cells at 10 uM after 48 hrs by coulter counter analysis; details: RPMI-8226, 48 h, read-out: GI; summary of the method: as §1
NCI-H23 = experiment: Growth inhibition of human NCI-H23 cells at 10 uM after 48 hrs by coulter counter analysis; details: NCI-H23, 48 h, read-out: GI; summary of the method: as §1
M14 = experiment: Growth inhibition of human M14 cells at 10 uM after 48 hrs by coulter counter analysis; details: M14, 48 h, read-out: GI; summary of the method: as §1

Compound	inhibition of growth at 10 µM (Malme-3M) [%]	inhibition of growth at 10 µM (MOLT-4) [%]	inhibition of growth at 10 µM (U-251) [%]	inhibition of growth at 10 µM [1] [%]	inhibition of growth at 10 µM (UACC-62) [%]	inhibition of growth at 10 µM (MCF7) [%]	inhibition of growth at 10 µM (SF-268) [%]	inhibition of growth at 10 µM (HL-60(TB)) [%]	inhibition of growth at 10 µM (DU-145) [%]	inhibition of growth at 10 µM (SF-295) [%]	inhibition of growth at 10 µM (PC-3) [%]	inhibition of growth at 10 µM (RXF 393) [%]	inhibition of growth at 10 µM (NCI-H322M) [%]	inhibition of growth at 10 µM (UACC-257) [%]	inhibition of growth at 10 µM (SR) [%]	inhibition of growth at 10 µM (SK-OV-3) [%]	inhibition of growth at 10 µM (HCT-15) [%]	inhibition of growth at 10 µM (CCRF-CEM) [%]	inhibition of growth at 10 µM (SW-620) [%]	inhibition of growth at 10 µM (COLO 205) [%]	other results
Cc1csc(NC(=O)C(C)N2CCN(C)CC2)n1 (configuration not stated)	17.6	12.1	23.5	< 10	24	35.6	< 10	< 10	< 10	< 10	< 10	< 10	< 10	< 10	< 10	< 10	25.5	41.1	< 10	< 10	inhibition of growth at 10 µM (HCT-116): 30.1%; inhibition of growth at 10 µM (IGROV-1): < 10%; inhibition of growth at 10 µM (TK-10): < 10%; inhibition of growth at 10 µM (RPMI-8226): < 10%; inhibition of growth at 10 µM (NCI-H23): 19.8%; inhibition of growth at 10 µM (M14): 25.5%
CC(C(=O)Nc1nccs1)N1CCN(c2ccccc2)CC1 (configuration not stated)	< 10	< 10	< 10	< 10	< 10	< 10	< 10	< 10	< 10	< 10	< 10	< 10	< 10	< 10	< 10	< 10	< 10	< 10	< 10	< 10	inhibition of growth at 10 µM (HCT-116): < 10%; inhibition of growth at 10 µM (IGROV-1): < 10%; inhibition of growth at 10 µM (TK-10): < 10%; inhibition of growth at 10 µM (RPMI-8226): < 10%; inhibition of growth at 10 µM (NCI-H23): < 10%; inhibition of growth at 10 µM (M14): < 10%
Cc1csc(NC(=O)C(C)N2CCN(c3ccccc3)CC2)n1 (configuration not stated)	< 10	< 10	< 10	< 10	< 10	< 10	< 10	< 10	< 10	< 10	< 10	< 10	< 10	< 10	< 10	< 10	< 10	< 10	< 10	< 10	inhibition of growth at 10 µM (HCT-116): < 10%; inhibition of growth at 10 µM (IGROV-1): < 10%; inhibition of growth at 10 µM (TK-10): < 10%; inhibition of growth at 10 µM (RPMI-8226): < 10%; inhibition of growth at 10 µM (NCI-H23): < 10%; inhibition of growth at 10 µM (M14): < 10%
CCOC(=O)c1sc(NC(=O)C(C)N(CC)CC)nc1C (configuration not stated)	< 10	< 10	< 10	< 10	< 10	< 10	< 10	< 10	< 10	< 10	< 10	< 10	< 10	< 10	< 10	< 10	< 10	< 10	< 10	< 10	inhibition of growth at 10 µM (HCT-116): < 10%; inhibition of growth at 10 µM (IGROV-1): < 10%; inhibition of growth at 10 µM (TK-10): < 10%; inhibition of growth at 10 µM (RPMI-8226): < 10%; inhibition of growth at 10 µM (NCI-H23): < 10%; inhibition of growth at 10 µM (M14): < 10%
CCOC(=O)c1sc(NC(=O)C(C)N2CCCCC2)nc1C (configuration not stated)	< 10	< 10	< 10	< 10	< 10	< 10	< 10	< 10	< 10	< 10	< 10	< 10	< 10	< 10	< 10	< 10	< 10	< 10	< 10	< 10	inhibition of growth at 10 µM (HCT-116): < 10%; inhibition of growth at 10 µM (IGROV-1): < 10%; inhibition of growth at 10 µM (TK-10): < 10%; inhibition of growth at 10 µM (RPMI-8226): < 10%; inhibition of growth at 10 µM (NCI-H23): < 10%; inhibition of growth at 10 µM (M14): < 10%
CCOC(=O)c1sc(NC(=O)C(C)N2CCOCC2)nc1C (configuration not stated)	< 10	< 10	< 10	< 10	< 10	< 10	< 10	< 10	< 10	< 10	< 10	< 10	< 10	< 10	< 10	< 10	< 10	< 10	< 10	< 10	inhibition of growth at 10 µM (HCT-116): < 10%; inhibition of growth at 10 µM (IGROV-1): < 10%; inhibition of growth at 10 µM (TK-10): < 10%; inhibition of growth at 10 µM (RPMI-8226): < 10%; inhibition of growth at 10 µM (NCI-H23): < 10%; inhibition of growth at 10 µM (M14): < 10%
CCOC(=O)c1sc(NC(=O)C(C)N2CCN(C)CC2)nc1C (configuration not stated)	< 10	< 10	< 10	< 10	< 10	< 10	< 10	< 10	< 10	< 10	< 10	< 10	< 10	< 10	< 10	< 10	< 10	< 10	< 10	< 10	inhibition of growth at 10 µM (HCT-116): < 10%; inhibition of growth at 10 µM (IGROV-1): < 10%; inhibition of growth at 10 µM (TK-10): < 10%; inhibition of growth at 10 µM (RPMI-8226): < 10%; inhibition of growth at 10 µM (NCI-H23): < 10%; inhibition of growth at 10 µM (M14): < 10%
